Assay [1] addresses T1, Cannabinoid receptor 2 (Homo sapiens, UniProt P34972). The experiment in a line: Inverse agonist activity at human recombinant CB2 receptor expressed CHO cells membrane by [35S]GTPgamma binding assay relative to 2-((1R,2R,5R)-5-hydroxy-2-(3-hydroxypropyl)cyclohexyl)-5-(2-methyloctan-2-yl)phenol. The class given is functional, cell membranes. The method in brief:
(§1)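 GTPγ[35S] binding in CHO membranes expressing recombinant hCB1 or hCB2. Membranes preincubated with GDP (30 μM solution) on ice for at least 15 min, then mixed with GTPγ[35S] and WGA SPA beads. Incubated 1 h at room temperature, centrifuged, held 1 h more, then counted. Eight concentrations (0.001–10 μM) in duplicate, reported as the mean of two. Emax expressed as % of the reference agonist.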

Assay [2] deals with T2, Cannabinoid receptor 1 (Homo sapiens, UniProt P21554). The experiment in a line: Inverse agonist activity at human recombinant CB1 receptor expressed CHO cells membrane by [35S]GTPgamma binding assay. The class given is functional, cell membranes. The method in brief: as §1
Assay [3] deals with T1, Cannabinoid receptor 2. In words: Inverse agonist activity at human recombinant CB2 receptor expressed CHO cells membrane by [35S]GTPgamma binding assay. In kind it is functional, cell membranes. Summed up: as §1
In assay [4] the target is T1, Cannabinoid receptor 2. The experiment in a line: Agonist activity at human CB2 receptor expressed CHO cells by [35S]GTPgamma binding assay. The class given is functional, cell-based.
Assay [5] has as its target T1, Cannabinoid receptor 2. In words: Inverse agonist activity at CB2 receptor. In kind it is functional. Summed up:
as §1

The target in assay [6] is T1, Cannabinoid receptor 2. In words: Binding affinity to CB2 receptor. The method in brief:
(§2)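 Competition binding on membranes of CHO-K1 cells expressing hCB2 (0.25 μg protein/well). Buffer was 50 mM Tris pH 7.4, 2.5 mM EDTA, 0.5% BSA, with 1 nM [3H]-labelled reference ligand. Nonspecific binding defined with 10 μM unlabelled ligand. Incubated 60 min at 30 °C, then filtered and counted by liquid scintillation. Duplicates at several concentrations. IC50 from a one-site fit, converted to Ki by Cheng–Prusoff.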

The target in assay [7] is T1, Cannabinoid receptor 2. The experiment in a line: Binding affinity to CB2 receptor by competition binding assay. Summed up:
as §2

Assay [8] concerns the target T2, Cannabinoid receptor 1. The experiment in a line: Inverse agonist activity at human recombinant CB1 receptor expressed CHO cells membrane by [35S]GTPgamma binding assay relative to 2-((1R,2R,5R)-5-hydroxy-2-(3-hydroxypropyl)cyclohexyl)-5-(2-methyloctan-2-yl)phenol. In kind it is functional, cell membranes. The method in brief:
as §1

In assay [9] the test system is Rattus norvegicus. In words: Inhibition of (3-benzyl-3-methyl-2,3-dihydrobenzofuran-6-yl)(piperidin-1-yl)methanone-induced antiallodynic activity in L5/L6 spinal nerve tight ligated neuropathic pain Sprague-Dawley rat model assessed as paw withdrawal threshold at 10 mg/kg, ip administered 15 mins before 3-benzyl-3-methyl-2,3-dihydrobenzofuran-6-yl)(piperidin-1-yl)methanone challenge. Also noted: dose 10 mg/kg. The class given is functional, organism-based. Summed up:
(§3)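 Adult male Sprague–Dawley rats (120–150 g). Left L5 and L6 spinal nerves tightly ligated with 6–0 silk under isoflurane. Tested 10–14 days after ligation. Drugs given ip. Vehicle was N-methylpyrrolidone 30%, propylene glycol 30%, ethanol 10%, Cremophor 10% and water. For […], given 15 min before the ip CB2 agonist. Von Frey up–down 50% withdrawal threshold (cutoff 15 g) and %MPE, n = 5 per group.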

For assay [10], the target named is T1, Cannabinoid receptor 2. In words: Displacement of [3H] 2-((1R,2R,5R)-5-hydroxy-2-(3-hydroxypropyl)cyclohexyl)-5-(2-methyloctan-2-yl)phenol from human CB2 receptor expressed CHO-K1 cells by liquid scintillation counting. In kind it is cell-based. The method in brief: as §2
Assay [11] relates to Rattus norvegicus. The experiment in a line: Antiallodynic activity in Sprague-Dawley rat L5/L6 spinal nerve tight ligated neuropathic pain model assessed as paw withdrawal threshold at 10 mg/kg, ip […] ipsilateral injured paw. In kind it is functional, organism-based. On the set-up: dose 10 mg/kg. Summed up:
as §3

The source made the active and inactive calls.

T2 sequence (P21554 whole entry): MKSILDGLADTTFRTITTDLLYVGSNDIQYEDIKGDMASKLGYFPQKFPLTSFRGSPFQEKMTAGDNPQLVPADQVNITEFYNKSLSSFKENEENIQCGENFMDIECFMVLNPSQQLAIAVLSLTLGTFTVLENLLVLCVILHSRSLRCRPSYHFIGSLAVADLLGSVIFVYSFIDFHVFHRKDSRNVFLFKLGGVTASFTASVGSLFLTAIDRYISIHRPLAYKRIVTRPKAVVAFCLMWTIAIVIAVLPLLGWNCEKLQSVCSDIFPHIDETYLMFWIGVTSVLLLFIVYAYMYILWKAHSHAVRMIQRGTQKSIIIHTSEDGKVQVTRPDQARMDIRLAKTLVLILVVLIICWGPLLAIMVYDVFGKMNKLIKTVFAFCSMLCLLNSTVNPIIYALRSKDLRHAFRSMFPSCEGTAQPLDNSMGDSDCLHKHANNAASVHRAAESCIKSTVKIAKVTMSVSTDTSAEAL
T1 sequence (P34972 whole entry): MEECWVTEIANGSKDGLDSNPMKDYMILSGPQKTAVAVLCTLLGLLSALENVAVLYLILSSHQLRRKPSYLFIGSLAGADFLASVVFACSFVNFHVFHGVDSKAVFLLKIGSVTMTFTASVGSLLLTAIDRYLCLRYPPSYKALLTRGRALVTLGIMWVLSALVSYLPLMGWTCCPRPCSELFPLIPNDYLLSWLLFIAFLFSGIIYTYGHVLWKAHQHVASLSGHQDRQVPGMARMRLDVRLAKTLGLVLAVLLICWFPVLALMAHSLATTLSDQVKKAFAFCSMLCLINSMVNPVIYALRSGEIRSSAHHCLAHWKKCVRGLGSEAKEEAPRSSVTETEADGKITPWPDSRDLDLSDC

Consider `COc1ccc2c(c1)N(CCC1CCCCC1)C(=O)/C2=N\NC(=O)c1ccccc1`, for which the Emax on Cannabinoid receptor 2 [1] was -104%. For the same molecule, the EC50 on Cannabinoid receptor 1 [2] was above 10000 nM.
Regarding `CCCCN1C(=O)/C(=N\NC(=O)c2ccccc2)c2ccc(OC)cc21`, the Emax on Cannabinoid receptor 2 [1] is -95%. The EC50 on Cannabinoid receptor 1 [2] was above 10000 nM.
For the molecule `CCCCCN1C(=O)/C(=N\NC(=O)OC(C)(C)C)c2ccc(OC)cc21`, the Emax on Cannabinoid receptor 2 [1] was -97%. Also, the EC50 on Cannabinoid receptor 2 [3] was 15.9 nM; at Cannabinoid receptor 1 [2] it was above 10000 nM.
In the case of `COc1ccc2c(c1)N(Cc1ccccc1)C(=O)/C2=N\NC(=O)c1ccccc1`, the Emax on Cannabinoid receptor 2 [1] is -96%. Further, the EC50 on Cannabinoid receptor 1 [2] was above 10000 nM.
`COc1ccc(C(=O)c2c(C)n(CCN3CCOCC3)c3cc(I)ccc23)cc1`: at Cannabinoid receptor 2 [4], it took 76.6 nM to reach a half-maximal effect (EC50).
Consider `CCCCCN1C(=O)/C(=N\NC(=O)CC(C)C)c2ccc(OC)cc21`, for which the Emax at Cannabinoid receptor 2 [1] was -78%. In addition, the figures for the concentration for a half-maximal effect (EC50) on Cannabinoid receptor 2 [3] and at Cannabinoid receptor 1 [2] were 11.7 nM and above 10000 nM, respectively.
`CN(c1ccc2c(c1)nc(Cc1ccc3c(c1)CCO3)n2CC1CCCCC1)S(=O)(=O)c1ccccc1` showed an EC50 on Cannabinoid receptor 2 [5] of 2.2 nM. Also, the Activity on Cannabinoid receptor 2 [6] is 0.7 nM. The molecule also returned a Ki at Cannabinoid receptor 2 [7] of 1.2 nM.
On to `COc1ccc2c(c1)N(CC1CCCCC1)C(=O)/C2=N\NC(=O)C1CCCCC1`, for which, on Cannabinoid receptor 2 [1], the Emax was -69%. The EC50 at Cannabinoid receptor 2 [3] was 71.6 nM; on Cannabinoid receptor 1 [2], above 10000 nM.
For the molecule `CCCCCN1C(=O)/C(=N\NC(=O)CC2CCCCC2)c2ccc(OC)cc21`, the Emax at Cannabinoid receptor 2 [1] was -88%. For the same molecule, the EC50 at Cannabinoid receptor 2 [3] was 43 nM; on Cannabinoid receptor 1 [2], above 10000 nM.
`CCCCCN1C(=O)/C(=N\NC(=O)C2CCCCC2)c2ccc(OC)cc21`: the Emax on Cannabinoid receptor 2 [1] was -105%. Besides, the results for the EC50 on Cannabinoid receptor 2 [3] and on Cannabinoid receptor 1 [2] were 28.7 nM and above 10000 nM, respectively.
As for `CCCCCN1C(=O)/C(=N\NC(=O)c2ccccc2)c2ccc(OC)cc21`, the Emax at Cannabinoid receptor 2 [1] was -108%; on Cannabinoid receptor 1 [8], 41%. Further, the EC50 on Cannabinoid receptor 1 [2] came out at 263 nM.
As for `CCCCCN1C(=O)/C(=N\NC(=O)C(C)(C)O)c2ccc(OC)cc21`, the Emax on Cannabinoid receptor 2 [1] is -99%. The results for the EC50 at Cannabinoid receptor 2 [3] and on Cannabinoid receptor 1 [2] were 14.7 nM and above 10000 nM, respectively.
For `CCCCCN1C(=O)/C(=N\NC(=O)C(C)(C)C)c2ccc(OC)cc21` the same measures were -78%, 10 nM and above 10000 nM.
`CCCCCCN1C(=O)/C(=N\NC(=O)c2ccccc2)c2ccc(OC)cc21`: at Cannabinoid receptor 2 [1], the Emax was -92%. Moreover, the outcome with Rattus norvegicus [9] was Active. Besides, the EC50 was 88.2 nM at Cannabinoid receptor 2 [3] and above 10000 nM on Cannabinoid receptor 1 [2]. For the same molecule, the Ki at Cannabinoid receptor 2 [6] and on Cannabinoid receptor 2 [10] was 89.9 nM each time.
Take `CC1(Cc2ccccc2)COc2cc(C(=O)N3CCCCC3)ccc21` (centres undefined): the result in the assay with Rattus norvegicus [11] was Active.
Regarding `COCCN1C(=O)/C(=N\NC(=O)c2ccccc2)c2ccc(OC)cc21`, the Emax on Cannabinoid receptor 2 [1] was -60%. The EC50 on Cannabinoid receptor 2 [3] is 492 nM; on Cannabinoid receptor 1 [2] it was above 10000 nM.
As to `CCCCCN1C(=O)/C(=N\NC(=O)CN2CCOCC2)c2ccc(OC)cc21`, on Cannabinoid receptor 2 [1], the Emax was -80%. Also, the EC50 was 13.3 nM at Cannabinoid receptor 2 [3] and above 10000 nM at Cannabinoid receptor 1 [2].
Turning to `COc1ccc2c(c1)N(CC1CCCCC1)C(=O)/C2=N\NC(=O)c1ccccc1`, the Emax was -82% on Cannabinoid receptor 2 [1] and 40.8% at Cannabinoid receptor 1 [8].

As a reminder, the Emax is the greatest response seen or fitted, relative to the assay's reference. One may read the EC50 as the midpoint of the concentration-response curve. One may read the Ki as the equilibrium dissociation constant of an inhibitor or competing ligand from its target.
